Legend:
Type in all cases: functional
MDA-MB-231 [1] = test: Induction of apoptosis in human MDA-MB-231 cells assessed as early apoptotic cells at 1.5 uM after 24 hrs by Annexin V/propidium iodide based flow cytometric analysis (reference value: 0.94%)
How it was run: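 MDA-MB-231 cells (2×10^5/well) attached 24 h, then treated 24 h with 1, 1.5, 2 or 3 µM, DMSO as control. Cells harvested, PBS-washed, resuspended in binding buffer, stained with Annexin V and PI for 30 min at 37°C in the dark, and analysed by flow cytometry for quadrant percentages; three experiments.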

MDA-MB-231 [2] = test: Induction of cell cycle arrest in human MDA-MB-231 cells assessed as accumulation at G0/G1 phase at 1.5 uM measured after 24 hrs by propidium iodide staining based flow cytometric method (reference value: 45.71%)
MCF7 = test: Antiproliferative activity against human MCF7 cells assessed as inhibition of cell growth rate at 10 uM measured after 48 hrs by MTT assay
How it was run: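 MCF-7 cells in DMEM with 10% FBS exposed to a single 10 µM concentration for 48 h. Read-out by MTT (0.5 mg/ml, 4 h, DMSO dissolution, A570). Inhibition rate given versus untreated control as mean ± SD, n = 3.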

## COc1cc2cc(N)c(=O)oc2cc1OCCCOc1no[n+]([O-])c1S(=O)(=O)c1ccccc1
MDA-MB-231 [1]
  Activity: 10.8%
MDA-MB-231 [2]
  Activity: 41.85%
MCF7
  inhibition at 10 µM: 91.5%

From ChEMBL document CHEMBL4765333, “Novel NO-releasing scopoletin derivatives induce cell death via mitochondrial apoptosis pathway and cell cycle arrest” (Eur J Med Chem, 2020)
